Activity calls are given as the source filed them. No cut-off for these calls is given here.
Tests used:
Danio rerio [1] = species: Danio rerio; assay: Antiangiogenic activity in 24 to 72 hrs post fertilized zebra fish embryo harboring fli1:EGFP after 48 hrs by fluorescence microscopic analysis; format: functional
Procedure, shortened: (§1)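 Tg(fli1:EGFP) zebrafish: 20 dechorionated 24 hpf embryos per group in 1 mL embryo water with compound (1, 5, 10, 25, 50, 75, 100, 150, 200 μM), 28.5 °C for 48 h. Embryos anaesthetised in 0.016% tricaine; ISVs imaged by fluorescence microscopy at 72 hpf and scored for vessel defects and overall morphology. SU5416 positive control.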

Danio rerio [2] = species: Danio rerio; assay: Toxicity in 24 to 72 hrs post fertilized zebra fish embryo harboring fli1:EGFP; format: organism-based; details: zebrafish, in vivo
Procedure, shortened: (§2)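 Dechorionated Tg(fli1:EGFP) embryos at 24 hpf, 20 per group, were kept in 1 mL embryo water with compound at 28.5 °C for a further 48 h. Compound was tested at 1, 5, 10, 25, 50, 75, 100, 150 and 200 μM. At 72 hpf, embryos anaesthetised with 0.016% tricaine had their ISVs imaged by fluorescence microscopy, with SU5416 as positive control. Definitions used: LOEC is anti-angiogenic effect in most larvae; LOTC is lowest toxic concentration; LC100 is total embryo lethality. TI = LOTC/LOEC; AI = LC100/LOEC.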

[3] = Toxicity index, ratio of MTC for 24 to 72 hrs post fertilized zebra fish embryo harboring fli1:EGFP to MEC for antiangiogenic activity in 24 to 72 hrs post fertilized zebra fish embryo harboring fli1:EGFP; format: organism-based, Danio rerio; details: fli1:EGFP transgenic, zebrafish, in vivo; procedure, shortened: as §2
[4] = Antiangiogenic index, ratio of LC100 for 24 to 72 hrs post fertilized zebra fish embryo harboring fli1:EGFP to MEC for antiangiogenic activity in 24 to 72 hrs post fertilized zebra fish embryo harboring fli1:EGFP; format: toxicity, organism-based, Danio rerio; details: fli1:EGFP transgenic, zebrafish, in vivo; procedure, shortened: as §2
Danio rerio [5] = species: Danio rerio; assay: Antiangiogenic activity in 48 hrs post fertilized zebra fish embryo harboring fli1:EGFP assessed as inhibition of intersegmental vessel formation by fluorescence microscopic analysis; format: functional, organism-based; procedure, shortened: as §1
Danio rerio [6] = species: Danio rerio; assay: Antiangiogenic activity in 48 hrs post fertilized zebra fish embryo harboring fli1:EGFP assessed as inhibition of intersegmental vessel formation at 50 uM by fluorescence microscopic analysis; format: functional; procedure, shortened: as §1
Danio rerio [7] = species: Danio rerio; assay: Antiangiogenic activity in 48 hrs post fertilized zebra fish embryo harboring fli1:EGFP assessed as inhibition of dorsal long axis blood vessel formation at 50 uM by fluorescence microscopic analysis; format: functional; procedure, shortened: as §1
Danio rerio [8] = species: Danio rerio; assay: Toxicity in 48 hrs post fertilized zebra fish embryo harboring fli1:EGFP assessed as morphological changes at 5 to 50 uM; format: organism-based; details: zebrafish, in vivo; procedure, shortened: as §1
Danio rerio [9] = species: Danio rerio; assay: Antiangiogenic activity in 48 hrs post fertilized zebra fish embryo harboring fli1:EGFP assessed as changes in blood vessel formation at late stage embryos by fluorescence microscopic analysis; format: functional, organism-based; procedure, shortened: as §1
HUVEC [10] = assay: Cytotoxicity against HUVEC assessed as inhibition of cell proliferation after 48 hrs by CCK8 assay; format: cell-based, Homo sapiens
Procedure, shortened: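 HUVECs were seeded at 3000/well in EGM-2 and allowed 12 h to attach, then exposed 48 h to compound (5–50 μM) or 0.1% DMSO vehicle. Growth was read by CCK-8 absorbance at 450 nm, in triplicate, and IC50 was calculated from the concentration–response data.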

HUVEC [11] = assay: Antimigratory activity in HUVEC at 25 uM after 8 hrs by crystal violet staining based Boyden chamber assay relative to control; format: functional, Homo sapiens
Procedure, shortened: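 Boyden chamber with 8 μm pores, 8000 HUVECs/well, compound or vehicle in the top chamber, 8 h migration. Non-migrated cells removed by swab; migrated cells fixed in 100% methanol, stained with 0.05% crystal violet and counted manually in four random fields per well. Three replicate wells; % inhibition relative to control set at 100%; mean ± SEM, n=3.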

HUVEC [12] = assay: Antiangiogenic activity in HUVEC assessed as inhibition of capillary-like tube formation after 12 hrs by matrigel-based microscopic analysis; format: functional, cell-based; details: Homo sapiens
Procedure, shortened: (§3)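 Growth-factor-reduced Matrigel solidified 120 min at 37 °C; 2×10⁴ HUVECs/well in EGM-2 with compound or 2 μM SU5416, 12 h. Networks imaged at 100× and tube length quantified in four random fields; mean ± SEM, n=3.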

HUVEC [13] = assay: Antiangiogenic activity in HUVEC assessed as inhibition of capillary-like tube formation at 25 uM after 12 hrs by matrigel-based microscopic analysis; format: functional; details: Homo sapiens; procedure, shortened: as §3
HUVEC [14] = assay: Antiangiogenic activity in HUVEC assessed as inhibition of capillary-like tube formation at 50 uM after 12 hrs by matrigel-based microscopic analysis; format: functional; details: Homo sapiens; procedure, shortened: as §3
HUVEC [15] = assay: Antiangiogenic activity in HUVEC assessed as inhibition of capillary-like tube formation at 100 uM after 12 hrs by matrigel-based microscopic analysis; format: functional; details: Homo sapiens; procedure, shortened: as §3
A549 [16] = assay: Antiproliferative activity against human A549 cells after 48 hrs by MTT assay; format: functional, cell-based; details: A549, 48 h
Procedure, shortened: (§4)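 A549 or L929 fibroblasts seeded at 4×10⁴ cells/mL in DMEM with 10% FBS, 5% horse serum and penicillin/streptomycin, 37 °C, 5% CO₂. After 24 h, compound added for 48 h. MTT read at 570 nm; viability = OD treated/OD untreated ×100%; mean ± SD.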

L929 = assay: Cytotoxicity against mouse L929 cells after 48 hrs by MTT assay; format: functional, cell-based; details: L929, 48 h; procedure, shortened: as §4
A549 [17] = assay: Induction of apoptosis in human A549 cells assessed as live cells at 1 uM after 48 hrs by Annexin-V-FITC/propidium iodide staining based flow cytometry (reference value: 75.2%); format: functional
Procedure, shortened: (§5)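 A549 cells, 2×10⁵/well, were cultured for 24 h at 37 °C, 5% CO₂, then treated 48 h with 1, 4 or 8 μM compound. Staining used annexin V-FITC and PI, 30 min at 25 °C, followed by flow cytometry; Q3 was counted as early apoptotic and Q2 as late apoptotic.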

A549 [18] = assay: Induction of apoptosis in human A549 cells assessed as early apoptotic cells at 1 uM after 48 hrs by Annexin-V-FITC/propidium iodide staining based flow cytometry (reference value: 15.2%); format: functional; procedure, shortened: as §5
A549 [19] = assay: Induction of apoptosis in human A549 cells assessed as late apoptotic cells at 1 uM after 48 hrs by Annexin-V-FITC/propidium iodide staining based flow cytometry (reference value: 4.05%); format: functional; procedure, shortened: as §5
A549 [20] = assay: Induction of apoptosis in human A549 cells assessed as necrotic cells at 1 uM after 48 hrs by Annexin-V-FITC/propidium iodide staining based flow cytometry (reference value: 5.45%); format: functional; procedure, shortened: as §5
A549 [21] = assay: Induction of apoptosis in human A549 cells assessed as live cells at 4 uM after 48 hrs by Annexin-V-FITC/propidium iodide staining based flow cytometry (reference value: 75.2%); format: functional; procedure, shortened: as §5
A549 [22] = assay: Induction of apoptosis in human A549 cells assessed as early apoptotic cells at 4 uM after 48 hrs by Annexin-V-FITC/propidium iodide staining based flow cytometry (reference value: 15.2%); format: functional; procedure, shortened: as §5
A549 [23] = assay: Induction of apoptosis in human A549 cells assessed as late apoptotic cells at 4 uM after 48 hrs by Annexin-V-FITC/propidium iodide staining based flow cytometry (reference value: 4.05%); format: functional; procedure, shortened: as §5
A549 [24] = assay: Induction of apoptosis in human A549 cells assessed as necrotic cells at 4 uM after 48 hrs by Annexin-V-FITC/propidium iodide staining based flow cytometry (reference value: 5.45%); format: functional; procedure, shortened: as §5
A549 [25] = assay: Induction of apoptosis in human A549 cells assessed as live cells at 8 uM after 48 hrs by Annexin-V-FITC/propidium iodide staining based flow cytometry (reference value: 75.2%); format: functional; procedure, shortened: as §5
A549 [26] = assay: Induction of apoptosis in human A549 cells assessed as early apoptotic cells at 8 uM after 48 hrs by Annexin-V-FITC/propidium iodide staining based flow cytometry (reference value: 15.2%); format: functional; procedure, shortened: as §5
A549 [27] = assay: Induction of apoptosis in human A549 cells assessed as late apoptotic cells at 8 uM after 48 hrs by Annexin-V-FITC/propidium iodide staining based flow cytometry (reference value: 4.05%); format: functional; procedure, shortened: as §5
A549 [28] = assay: Induction of apoptosis in human A549 cells assessed as necrotic cells at 8 uM after 48 hrs by Annexin-V-FITC/propidium iodide staining based flow cytometry (reference value: 5.45%); format: functional; procedure, shortened: as §5
A549 [29] = assay: Induction of apoptosis in human A549 cells assessed as caspase-3 activation at 1 to 8 uM by Ac-DEVD-pNA substrate based assay; format: functional, cell-based
Procedure, shortened: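 A549 lysates were spun at 15,000 rpm for 15 min at 4 °C. Then 110 µg protein was mixed with reaction buffer and Ac-DEVD-pNA substrate (2 mM stock) and incubated 3 h at 37 °C. Caspase-3 activity was measured as released pNA at 405 nm.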

## O=c1cc(-c2ccccc2)oc2cc(OCCCO)c(O)c(O)c12
Danio rerio [1]
  MEC: 100 µM
Danio rerio [2]
  LC100: > 200 µM
  MTC: 100 µM
[3]
  selectivity ratio: 1
[4]
  selectivity ratio: > 2

## CCN(CC)C(=O)COc1c(O)cc2oc(-c3ccccc3)cc(=O)c2c1O
Danio rerio [1]
  MEC: 200 µM
Danio rerio [2]
  LC100: 200 µM
  MTC: 200 µM
[3]
  selectivity ratio: 1
[4]
  selectivity ratio: 1

## O=c1cc(-c2ccccc2)oc2cc(O)c(O)c(O)c12 [BAICALEIN]
Danio rerio [1]
  MEC: 0.5 µM
Danio rerio [2]
  LC100: 1 µM
  MTC: 0.5 µM
[3]
  selectivity ratio: 1
[4]
  selectivity ratio: 2

## O=C(COc1c(OCc2ccccc2)cc2oc(-c3ccccc3)cc(=O)c2c1O)N1CCNCC1
Danio rerio [1]
  MEC: 5 µM
Danio rerio [2]
  LC100: 100 µM
  MTC: 25 µM
[3]
  selectivity ratio: 5
[4]
  selectivity ratio: 20
Danio rerio [5]
  inhibition: Dose-dependent effect
Danio rerio [6]
  inhibition (INH): 100%
Danio rerio [7]
  inhibition (INH): 100%
Danio rerio [8]
  Activity: Non-Toxic
Danio rerio [9]
  Activity: inactive
HUVEC [10]; Homo sapiens, HUVEC
  IC50: 57.1 µM
HUVEC [10]; human, huvec
  inhibition (INH): Dose-dependent effect
HUVEC [11]
  Activity: <=50%
HUVEC [12]
  inhibition: Dose-dependent effect
HUVEC [13]
  inhibition at 25 µM: 24.9%
HUVEC [14]
  inhibition at 50 µM: 54.2%
HUVEC [15]
  inhibition at 100 µM: 72.6%
A549 [16]
  IC50: 4.73 µM
L929
  IC50: 19.1 µM
A549 [17]
  Activity: 36.2%
A549 [18]
  Activity: 32.9%
A549 [19]
  Activity: 23%
A549 [20]
  Activity: 7.92%
A549 [21]
  Activity: 22.4%
A549 [22]
  Activity: 36.3%
A549 [23]
  Activity: 36%
A549 [24]
  Activity: 5.4%
A549 [25]
  Activity: 10.2%
A549 [26]
  Activity: 22.5%
A549 [27]
  Activity: 62.1%
A549 [28]
  Activity: 2.15%
A549 [29]
  Activity: Active

From ChEMBL document CHEMBL4229525, “Anti-angiogenic and anticancer effects of baicalein derivatives based on transgenic zebrafish model” (Bioorg Med Chem, 2018)
